Data set [1] is described as follows: Cytotoxicity against human CEM-SS cells by XTT assay. It is filed as cell-based. The method, boiled down:
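Uninfected CEM-SS cells (2×10^4/well) were exposed for 6 days to half-log compound dilutions (≥2 replicate wells) added at seeding. Viability was read by XTT formazan (4 h, A450). CC50 was derived from the drop in formazan versus uninfected, compound-free cells.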

The target in data set [2] is Human immunodeficiency virus type 1 integrase (Human immunodeficiency virus 1, UniProt Q7ZJM1). The experiment in a line: Inhibition of HIV1 integrase expressed in Escherichia coli assessed as strand transfer activity by scintillation proximity assay. The method, boiled down:
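His6-tagged full-length HIV-1 IN (mutant) was preincubated 15 min at 22 °C with biotinylated U5 LTR donor DNA on streptavidin SPA beads, then [3H]-thymidine target DNA was added. Final: 2 pmol donor, 246 nM IN, 50 nM target, pH 7.2 MOPS, 4 mM MgCl2, 1% DMSO. Ran 50 min at 37 °C, stopped with EDTA/NaOH/CsCl, quench-corrected counts. IC50 from 4-parameter logistic fit, 2-3 replicates per concentration.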
(In general: SPA uses beads or plates that emit light when radiolabelled molecules are held near them.)

Data set [3] deals with Human immunodeficiency virus 1. The experiment in a line: Antiviral activity against HIV1 RF in human CEM-SS cells assessed inhibition of virus-induced cytopathic effect by XTT assay. It is filed as functional, organism-based. The note with it: Human immunodeficiency virus 1, RF. A digest of the protocol:
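CEM-SS cells (2×10^4/well) were infected with HIV-1 RF at an MOI giving 90% cell death by day 6. Compounds, in half-log dilutions with ≥2 replicate wells, were added at seeding before infection. On day 6, XTT/phenazine methosulfate was added for 4 h and read at A450. EC50 is the concentration restoring formazan to 50% of uninfected, compound-free cells.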
(Damage to the host cells serves as the signal in cytopathic effect assays.)

Data set [4] is described as follows: Metabolic stability in human hepatocytes assessed as extraction ratio after 4 hrs. Type of data set: ADME, cell-based, Hepatocyte.
A short description of data set [5]: Metabolic stability in human liver microsomes assessed as extraction ratio after 4 hrs in presence of NADPH. Type of data set: ADME, Microsome.
A short description of data set [6]: Mutagenic activity in Salmonella Typhimurium TA98 by Biolum Ames test. It is filed as toxicity. The note with it: salmonella enterica subsp. enterica serovar typhimurium. For orientation: The Ames test detects mutagens through reverse mutation in bacteria.
The nature of data set [7]: Mutagenic activity in Salmonella Typhimurium TA98 by Biolum Ames test in presence of metabolizing enzyme. The note with it: salmonella enterica subsp. enterica serovar typhimurium. Type of data set: toxicity.
The nature of data set [8]: Mutagenic activity in Salmonella Typhimurium TA100 by Biolum Ames test. The note with it: salmonella enterica subsp. enterica serovar typhimurium. Type of data set: toxicity.
The nature of data set [9]: Mutagenic activity in Salmonella Typhimurium TA100 by Biolum Ames test in presence of metabolizing enzyme. The note with it: salmonella enterica subsp. enterica serovar typhimurium. Type of data set: toxicity.

In general, CC50 refers to the concentration at which the toxic effect on the cells reaches its halfway point. The low end stands for greater toxicity to the cells, the high end for lower toxicity to the cells. Usually IC50 stands for the concentration at which inhibition is half-maximal. What is called EC50 is the concentration needed to bring the measured effect to its halfway point. A lower EC50 goes with a more potent agent.

Chain of Human immunodeficiency virus type 1 integrase (Q7ZJM1 whole entry): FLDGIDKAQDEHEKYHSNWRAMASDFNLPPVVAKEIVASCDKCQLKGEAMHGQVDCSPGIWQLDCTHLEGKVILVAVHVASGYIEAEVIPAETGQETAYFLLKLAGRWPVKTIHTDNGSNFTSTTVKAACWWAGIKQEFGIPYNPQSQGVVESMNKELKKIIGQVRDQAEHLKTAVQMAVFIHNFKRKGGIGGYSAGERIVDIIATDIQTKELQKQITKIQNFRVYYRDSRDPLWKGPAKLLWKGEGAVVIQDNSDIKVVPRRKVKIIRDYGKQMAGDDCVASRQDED

The molecule `O=C(NO)c1cc2ccn(Cc3cccc(Cl)c3F)c2cn1` yielded a cytotoxic concentration (CC50) in [1] of over 320000 nM. In addition, in data set [2], the half-maximal inhibitory concentration (IC50) came to 102 nM. This molecule came in with an EC50 in [3] of 8 nM.
With `O=C(NO)c1cc2ccn(Cc3ccccn3)c2cn1`, the cytotoxic concentration (CC50) in data set [1] is over 10000 nM. In [2], the IC50 was found to be 779 nM. This molecule also showed a concentration giving a half-maximal response (EC50) in data set [3] of 88 nM.
`O=C(O)c1cc2ccn(Cc3cc(Cl)cs3)c2cn1`: in data set [2], the IC50 worked out at 3200 nM.
As for `CCCN(O)C(=O)c1cc2ccn(Cc3ccc(F)cc3)c2cn1`, the CC50 in [1] stood at 26000 nM. Besides, the IC50 in data set [2] worked out at 618 nM. Also, the half-maximal effective concentration (EC50) in data set [3] worked out at 350 nM. In data set [4], the hepatic extraction ratio at 4 h is 0.96.
In the case of `NC(=O)c1cc(F)ccc1Cn1ccc2cc(C(=O)NO)ncc21`, in [1], the CC50 was over 10000 nM. In addition, the IC50 in [2] was determined as 1300 nM. The EC50 in data set [3] came out at 55 nM.
With `NC(=O)c1cc(Cn2ccc3cc(C(=O)NO)ncc32)ccc1F`, the CC50 in [1] is over 10000 nM. Moreover, the IC50 in data set [2] stood at 608 nM. In [3], a half-maximal effect (EC50) was put at 58 nM.
`O=C(O)c1cc2ccn(Cc3ccc(F)cc3F)c2cn1`: the half-maximal inhibitory concentration (IC50) in data set [2] amounted to 3500 nM.
Take `O=C(NO)c1cc2ccn(Cc3cccc(CO)n3)c2cn1`: the CC50 in data set [1] is over 10000 nM. In [2], the IC50 was 5730 nM. For the same molecule, the response in data set [3] was half-maximal at 730 nM (EC50).
`NC(=O)c1ccc(Cn2ccc3cc(C(=O)NO)ncc32)cc1` gave a CC50 in data set [1] of over 10000 nM. Moreover, in data set [2], the half-maximal inhibitory concentration (IC50) was over 10000 nM. In [3], the concentration for a half-maximal effect (EC50) is over 10000 nM.
Molecule `O=C(c1cc2ccn(Cc3ccc(F)cc3)c2cn1)N(O)Cc1ccccc1` came in with a half-maximal cytotoxic concentration (CC50) in [1] of over 320000 nM. The IC50 in data set [2] came out at 23000 nM. This molecule also gave an EC50 in [3] of 330 nM. Moreover, the hepatic extraction ratio at 4 h in data set [4] was 1.
Regarding `N#Cc1cc(F)ccc1Cn1ccc2cc(C(=O)NO)ncc21`, the CC50 in data set [1] is over 10000 nM. Further, the IC50 in [2] amounted to 812 nM. Further, the EC50 in data set [3] is 120 nM.
`O=C(NO)c1cc2ccn(Cc3cccc(Cl)c3Cl)c2cn1` gave a CC50 in [1] of over 320000 nM. In addition, the IC50 in [2] came out at 442 nM. The same molecule registered an EC50 in data set [3] of 35 nM.
With `CONC(=O)c1cc2ccn(Cc3ccc(F)cc3F)c2cn1`, the hepatic extraction ratio at 4 h was determined as 0.68 in data set [5] and 1 in [4]. This molecule registered a CC50 in data set [1] of over 320000 nM. Besides, the IC50 in data set [2] was determined as 356 nM. Moreover, the EC50 in [3] came out at 21 nM.
Molecule `O=C(NO)c1cc2ccn(Cc3ccc(Cl)s3)c2cn1` showed a 50% cytotoxic concentration (CC50) in data set [1] of over 10000 nM. For the same molecule, in data set [2], the half-inhibitory concentration (IC50) came to 387 nM. In data set [3], this molecule yielded a half-maximal effective concentration (EC50) of 20 nM.
`O=C(O)c1cc2ccn(Cc3cccc(Cl)c3F)c2cn1`: in data set [2], the IC50 turned out to be 950 nM.
As to `CON(C)C(=O)c1cc2ccn(Cc3ccc(F)cc3F)c2cn1`, the hepatic extraction ratio at 4 h in data set [5] and in data set [4] was 1 in each case. In data set [1], this molecule registered a cytotoxic concentration (CC50) of over 10000 nM. For the same molecule, in [2], the IC50 was over 50000 nM. The molecule also displayed an EC50 in data set [3] of over 10000 nM.
Take `O=C(O)c1cc2ccn(Cc3cccc(Cl)c3Cl)c2cn1`: the IC50 in data set [2] was determined as 5420 nM.
Molecule `N#Cc1ccc(Cn2ccc3cc(C(=O)NO)ncc32)cc1` returned a half-maximal cytotoxic concentration (CC50) in data set [1] of over 10000 nM. In addition, in data set [2], the 50% inhibitory concentration (IC50) was over 10000 nM. In addition, in [3], the midpoint of the response, the EC50, lay at 1200 nM.
Consider `CC(C)CN(O)C(=O)c1cc2ccn(Cc3ccc(F)cc3)c2cn1`, for which, in data set [1], the CC50 was determined as 102000 nM. For the same molecule, the IC50 in [2] came to 1700 nM. In [3], the EC50 came to 1400 nM. Further, the hepatic extraction ratio at 4 h in data set [4] worked out at 0.95.
For the molecule `O=C(NO)c1cc2ccn(Cc3ccc(F)cc3F)c2cn1`, the figures for the hepatic extraction ratio at 4 h in data set [5] and in [4] were under 0.26 and 0.9, respectively. The same molecule had a CC50 in data set [1] of over 320000 nM. In [2], the IC50 was found to be 84 nM. Moreover, the result in data set [6], in data set [7], in data set [8] and in data set [9] was Active. Further, in data set [3], the EC50 came to 8 nM.
The molecule `NC(=O)c1cccc(Cn2ccc3cc(C(=O)NO)ncc32)c1` displayed a CC50 in data set [1] of over 10000 nM. The IC50 in data set [2] worked out at 1720 nM. Also, a half-maximal effect in [3] (EC50) was put at 530 nM.
For `O=C(O)c1cc2ccn(Cc3ccc(F)cc3)c2cn1`, in data set [2], the 50% inhibitory concentration (IC50) was 7350 nM.
On to `O=C(O)c1cc2ccn(Cc3c(F)cc(Cl)cc3F)c2cn1`, for which, in data set [2], the IC50 came to 1190 nM.
As for `O=C(c1cc2ccn(Cc3ccc(F)cc3)c2cn1)N(O)CCCO`, in data set [1], the half-maximal cytotoxic concentration (CC50) came out at 77000 nM. The IC50 in [2] came to 804 nM. For the same molecule, the EC50 in [3] came out at 300 nM. Moreover, the hepatic extraction ratio at 4 h in [4] came to 0.95.
With `O=C(NO)c1cc2ccn(Cc3c(F)ccc(Cl)c3F)c2cn1`, in data set [1], the half-maximal cytotoxic concentration (CC50) is over 1000 nM. Besides, in data set [2], the 50% inhibitory concentration (IC50) amounted to 131 nM. This molecule showed a concentration for a half-maximal effect (EC50) in data set [3] of 7 nM.
As to `O=C(O)c1cc2ccn(Cc3ccc(F)c(F)c3F)c2cn1`, in data set [2], the half-maximal inhibitory concentration (IC50) was 3690 nM.
Take `CN(O)C(=O)c1cc2ccn(Cc3ccc(F)cc3F)c2cn1`: the hepatic extraction ratio at 4 h in [5] was under 0.36; in data set [4], 1. The CC50 in data set [1] was 135000 nM. For the same molecule, the concentration for half-maximal inhibition (IC50) in data set [2] was determined as 250 nM. Further, the Activity entry in data set [6], in data set [7], in data set [8] and in [9] was “Not Active” throughout. For the same molecule, it took 32 nM to reach a half-maximal effect in data set [3] (EC50).
On to `O=C(O)c1cc2ccn(Cc3ccccc3F)c2cn1`, for which, in data set [2], the IC50 is over 50000 nM.
Molecule `O=C(NO)c1cc2ccn(Cc3ccc(F)cc3)c2cn1` displayed a CC50 in data set [1] of 159000 nM. For the same molecule, the half-inhibitory concentration (IC50) in [2] worked out at 137 nM. Also, the EC50 in data set [3] was 9 nM. Also, in [4], the hepatic extraction ratio at 4 h is 0.92.
Consider `CN(O)C(=O)c1cc2ccn(Cc3ccc(F)cc3)c2cn1`, for which the CC50 in data set [1] turned out to be 200000 nM. Moreover, the IC50 in data set [2] is 250 nM.
For `N#Cc1cccc(Cn2ccc3cc(C(=O)NO)ncc32)c1`, the CC50 in [1] is over 10000 nM. For the same molecule, in [2], the half-inhibitory concentration (IC50) came to 1620 nM. In [3], this molecule displayed an EC50 of 500 nM.
In the case of `CC(C)N(O)C(=O)c1cc2ccn(Cc3ccc(F)cc3)c2cn1`, the midpoint of cytotoxicity in data set [1], the CC50, lay at 36000 nM. For the same molecule, the IC50 in [2] turned out to be 8000 nM. Also, the EC50 in data set [3] is 3500 nM. Also, the hepatic extraction ratio at 4 h in data set [4] is 0.93.

For the origin of these results see ChEMBL document CHEMBL1154670, “Azaindole hydroxamic acids are potent HIV-1 integrase inhibitors” (J Med Chem, 2009).
